High-throughput results as filed in PubChem BioAssay.
M1 antagonist: blocks the rat M1 muscarinic receptor response to acetylcholine; P08482; CHO-M1 cells, Fluo-4 calcium, ACh EC80 antagonist mode; stronger effect = lower value; B-score at 10 µM; 64,000 tested, 3.4% active;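 active = calcium fluorescence response, raw or row-and-column corrected B-score, differing from the plate sample mean either way at a set confidence level, mostly lower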
Target sequence (P08482 whole entry, looked up): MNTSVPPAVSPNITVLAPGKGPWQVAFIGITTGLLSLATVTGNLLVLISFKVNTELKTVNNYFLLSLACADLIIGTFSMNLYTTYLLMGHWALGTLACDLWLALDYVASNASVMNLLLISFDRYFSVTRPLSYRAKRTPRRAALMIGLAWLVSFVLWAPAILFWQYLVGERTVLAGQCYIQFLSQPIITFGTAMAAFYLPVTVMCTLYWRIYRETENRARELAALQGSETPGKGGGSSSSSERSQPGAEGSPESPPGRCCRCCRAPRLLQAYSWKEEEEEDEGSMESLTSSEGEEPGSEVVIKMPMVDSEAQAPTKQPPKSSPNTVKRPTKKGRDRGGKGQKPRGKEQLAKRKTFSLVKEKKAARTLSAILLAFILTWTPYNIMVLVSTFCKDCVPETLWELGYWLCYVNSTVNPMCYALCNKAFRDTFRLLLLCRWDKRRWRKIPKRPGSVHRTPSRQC
mHtt clearance: mutant huntingtin protein clearance; HeLa Exon1htt(103Q)mCFP, aggregate imaging; zero = plate's median compound well; inhibition, % at 1.5 µM; 47,000 tested, 0.42% active; AID 853;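 active = inhibition of aggregate fluorescence above about 70%, also judged a hit by eye on the cell image, limit read from the data, passing the limit was not always enough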;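 also: cells exposed to compound for three days before fixation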
SF-1 act: SF-1 (human) activation | activation, % at 10 µM | 65,000 tested, 1.9% active | AID 522 | CHO-K1 Gal4-SF-1 LBD luciferase reporter; % increase over DMSO SF-1-specific signal;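 active = activation above the mean activation of all tested compounds plus 3 SD, cut at about 50% in these data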
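Test system: CHO-K1 cells co-transfected with Gal4 DBD–human SF-1 LBD, 5xGal4 luciferase reporter. Quantity: 4,000 cells per well. Compound: 10 µM only. Incubation: compound added 1 h post-seeding, 20 h exposure at 37 °C, 5% CO2. Detection: SteadyLite luciferase luminescence. Replication: one test per compound.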
RORa activator: RORA (human) activation. activation, % at 10 µM. CHO-K1 Gal4-RORA LBD luciferase reporter, luminescence; percent increase over mock-subtracted basal signal. 65,000 tested, 1.5% active. AID 560. P35398;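 active = activation above the mean of all tested compounds plus 3 SD, cut at about 49% in these data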
M1 agonist: activates the M1 muscarinic receptor; CHO-M1 cells, Fluo-4 calcium fluorescence, agonist mode; stronger effect = higher value; B-score at 10 µM; 64,000 tested, 3% active; AID 626;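 active = fluorescence rise, raw or as B-score row- and column-corrected plate score, outside the 99.7% band of its plate's samples, either direction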
D1 mod: allosteric modulators of human D1 dopamine receptor; 58,000 tested, 5.9% active; B-score at 10 µM; HEK293 D1, CRE-luciferase, dopamine EC30 potentiation; actives deviate in either direction;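 active = luminescence count or its row- and column-corrected plate score outside the 99.7% band of the plate's sample wells, on either side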
D1 mod confirm: confirmation of human D1 dopamine receptor allosteric modulators; 2,200 tested, 88% active; shares compounds with D1 mod; AID 642; luminescence at 10 µM; HEK293 D1 CRE-luciferase, dopamine EC30 potentiation; stronger effect = higher value;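 active = luminescence in either of two replicates above the same-plate mean plus 3 SD of the low-dose dopamine control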
D1 ag no DA: activates D1 CRE-luciferase signal without dopamine present. shares compounds with D1 mod. HEK293 D1 CRE-luciferase, luminescence, no dopamine; stronger effect = higher value. luminescence at 10 µM. 1,900 tested, 0.8% active; in the data active = luminescence above about 3900
Isoprot counter: alters isoproterenol CRE-luciferase response in HEK293 cells. shares compounds with D1 mod. HEK293 D1 CRE-luciferase, isoproterenol EC30 counter-screen. calls only at 10 µM. 2,200 tested, 63% active. AID 647;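 active = luminescence in either replicate above plate mean of wells with a partly effective reference agonist dose plus 3 SD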;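 also: isoproterenol raises cAMP through native beta-adrenoceptor Gs so signal bypasses D1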
Numbers stand for hits; i = inactive; nt = no result shown; + = active, no number. Hits are enriched below; roughly 11% of the tested compounds scored in any of these assays.

SMILES | M1 antagonist | mHtt clearance | SF-1 act | RORa activator | M1 agonist | D1 mod | D1 mod confirm | D1 ag no DA | Isoprot counter
Cc1ccc2nc(NCCO)nc(-c3ccccc3)c2c1 | i | nt | i | i | i | 14 | 19388 | nt | +
O=C(O)c1ccc2noc(-c3ccccc3)c2c1 | i | i | i | i | i | 2.95 | i | i | i
CCNc1nc(NC(C)C)nc(N(C#N)CCOc2ccc(Cl)cc2Cl)n1 | i | i | i | i | i | 3.19 | 11108 | i | +
COc1ccc(S(=O)(=O)Nc2c(C)ccc3nsnc23)cc1OC | i | nt | i | i | i | i | nt | nt | nt
COC(=O)C(C)Oc1ccc2c3c(c(=O)oc2c1)CCCCC3 (stereo unspecified) | i | i | i | i | i | i | nt | nt | nt
N#Cc1c2c(nc(N)c1-c1ccccc1)CCCCC2 | i | i | i | i | i | 4.5 | 7208 | i | i
CNc1nn(-c2cccc(Cl)c2)nc1N | i | nt | i | i | i | 4.17 | 8344 | i | i
CN1C(=O)C2(C(C#N)=C(N)Oc3c2oc(CO)cc3=O)c2ccccc21 (stereo unspecified) | i | i | i | i | i | 8.88 | i | i | i
CCOC(=O)c1c(NC(=O)OC)sc(C(=O)N(C)C)c1C | i | i | nt | nt | i | 4.1 | 13484 | i | +
COc1cc2nc3c4ccccc4n(CC#N)c3nc2cc1OC | i | i | i | i | i | i | nt | nt | nt
O=C(CN1C(=O)c2ccccc2C1=O)Nc1ccccc1C(=O)NC1CCCCC1 | nt | i | nt | nt | nt | nt | nt | nt | nt
C=CCn1c(C)cc(C(=O)CSc2n[nH]c(N)n2)c1C | nt | i | nt | nt | nt | nt | nt | nt | nt
CS(=O)(=O)N(CC(=O)Nc1cccnc1)c1ccc2c(c1)OCO2 | i | i | i | i | i | i | nt | nt | nt
O=C(Cn1nnc(-c2ccncc2)n1)N(C1CCCCC1)C1CCCCC1 | i | nt | i | i | i | i | nt | nt | nt
C=CCNc1nc2c3ccccc3n(C(C)=O)c2s1 | i | nt | i | i | i | 6.25 | 7816 | i | +
O=C(Cn1cnc2ccccc21)NC(c1ccccc1)c1ccccc1 | nt | i | nt | nt | nt | nt | nt | nt | nt
CCN1CCN(c2cc(C)c3cc(NC(=O)c4ccncc4)ccc3n2)CC1 | i | nt | i | i | i | i | nt | nt | nt
C=CCNc1sc(C(=O)C2CC2)c(N)c1C#N | i | nt | i | i | i | 19 | 26736 | i | +
CC(=O)NC1C(=O)Nc2c1cccc2C(F)(F)F (stereo unspecified) | i | i | i | i | i | i | nt | nt | nt
COC(=O)CN(c1ccccc1F)S(=O)(=O)c1ccccc1 | i | nt | i | i | i | i | nt | nt | nt
COc1cccc(N(C(=O)c2cccs2)c2nc3ccccc3s2)c1 | i | i | i | i | i | 7.6 | 7024 | nt | +
CCn1c(=S)sc2c(=O)n(-c3ccccc3)c(SC)nc21 | i | i | i | i | i | i | nt | nt | nt
CSc1ccccc1NC(=O)CN(c1ccccc1)S(=O)(=O)N(C)C | i | nt | i | i | i | nt | nt | nt | nt
Cc1cc2n(n1)C(c1ccc3c(c1)OCO3)Nc1c(C)cccc1-2 (stereo unspecified) | i | nt | i | i | i | 12.3 | 13912 | i | +
COc1ccc(-c2cc(C(F)(F)F)nc(SCC(=O)N3CCOCC3)n2)cc1OC | i | i | i | i | i | 23 | 16556 | i | +
SMILES | M1 antagonist | mHtt clearance | SF-1 act | RORa activator | M1 agonist | D1 mod | D1 mod confirm | D1 ag no DA | Isoprot counter
COC(=O)c1ccc(-c2ccc(CNCC(O)c3ccccc3)o2)cc1 (stereo unspecified) | i | nt | i | i | i | i | nt | nt | nt
C/C(Cl)=C/Cn1c(N2CCCC2)nc2c1c(=O)n(C)c(=O)n2C | i | i | i | i | i | 8.5 | 7912 | nt | i
Cc1cc(NC(=O)CCC(=O)N(Cc2ccco2)C(C(=O)NC2CCCCC2)c2ccccc2)no1 (stereo unspecified) | nt | i | nt | nt | nt | nt | nt | nt | nt
Nc1nc(SCc2ccc(Cl)cc2)ns1 | i | i | i | i | i | i | nt | nt | nt
C=CCN1C(=O)/C(=C2\SC(N3CCOCC3)=NC2=O)c2cc(Br)ccc21 | i | i | i | i | i | 9 | 17804 | i | +
COc1ccc(/C=N/NC(=O)CCc2c(C)n[nH]c2C)cc1O | nt | i | nt | nt | nt | nt | nt | nt | nt
CC1(C(=O)NC2CCCCC2)CCC(=O)N1Cc1cccnc1 (stereo unspecified) | i | i | i | i | i | 7.5 | i | i | i
CCCCOC(=O)c1ccc(NC(=O)C2CCCO2)cc1 (stereo unspecified) | i | nt | i | i | i | i | nt | nt | nt
O=C(c1ccccc1Cl)N1CCC(c2nc3c(nnn3Cc3ccco3)c(=O)[nH]2)CC1 | i | nt | i | i | i | 6.1 | 11824 | i | +
CCOc1ccc(OCC)c(-c2c(=O)n(OCc3ccc(C(C)(C)C)cc3)c3ccccc3[n+]2[O-])c1 | nt | i | nt | nt | nt | nt | nt | nt | nt
CCCOc1ccc(C(=O)Nc2ccc(Cl)cn2)cc1 | nt | i | nt | nt | nt | nt | nt | nt | nt
CCCCCn1c(-c2ccco2)nc2nc3ccccc3nc21 | i | i | i | i | i | 12.1 | 18024 | i | +
COc1ccc(CN2C(=O)c3cccnc3C2Nc2cc(Cl)c(OC)cc2OC)cc1 (stereo unspecified) | i | nt | i | i | i | 6.5 | 10420 | nt | +
Fc1cc(Br)ccc1Nc1nc2ccccc2n2nnnc12 | i | nt | i | i | i | 3.1 | 10956 | i | i
CCOc1ccc(CCNS(=O)(=O)c2cccc3nsnc23)cc1OCC | i | i | i | i | i | 18.9 | 19296 | i | +
Nc1nc(Nc2ccc(Cl)cc2Cl)nc(C(F)(F)F)n1 | i | nt | 85 | 56 | i | 11 | 13920 | nt | +
COc1ccc(-c2nnc(SCC(=O)N(Cc3ccccc3)C(C)(C)C)o2)cc1OC | i | i | i | i | i | i | nt | nt | nt
CCOC(=O)C1CCCN(C(=O)c2sc3nc(-c4ccc(OC)cc4)cn3c2C)C1 (stereo unspecified) | i | nt | i | i | i | i | nt | nt | nt
Cc1ccc(C)n1-c1ccc(N2CCOCC2)c(Br)c1 | nt | i | nt | nt | nt | nt | nt | nt | nt
COc1ccc(N=C(C)C2=C(O)COC2=O)cc1 | i | i | i | i | i | i | nt | nt | nt
O=C(O)CCCC(=O)Nc1ccccc1C(=O)N1CCCC1 | i | i | i | i | i | i | nt | nt | nt
O=S(=O)(Nc1cc(Cl)ccc1N1CCCCC1)c1cccs1 | i | nt | i | i | i | 28.6 | 7016 | i | i
COc1ccc(-c2cc(=O)oc3cc4occ(C)c4cc23)cc1 | nt | i | nt | nt | nt | nt | nt | nt | nt
COc1ccc(C(C)=O)cc1CSc1nnc(-c2ccccc2O)n1-c1ccccc1 | nt | i | nt | nt | nt | nt | nt | nt | nt
C=CCNc1sc(C(=O)C(C)(C)C)c(N)c1C#N | i | i | i | i | i | 9.3 | 21312 | i | i
CCOC(=O)c1ccccc1NC(=O)c1ccc(NS(C)(=O)=O)cc1 | i | i | i | i | i | 19 | 19196 | i | +
